PLCg1 inh: inhibitors of human phospholipase C gamma1 | P19174 | purified PLC-gamma1, fluorogenic substrate, fluorescence | inhibition, % at 12.2 µM | actives 0.84% (n = 370,000) | AID 720700; in the data active means inhibition above about 9.5%
VIM-2 inh: inhibitors of Pseudomonas aeruginosa VIM-2 metallo-beta-lactamase; actives 0.89% (n = 290,000); AID 1527; purified VIM-2, nitrocefin hydrolysis, epi-absorbance fluorescence; inhibition, % at 5.6 µM;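 active means inhibition above the mean of all tested compounds plus 3 SD, cutoff set per screening run, cut at about 7.5% in these data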;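 further: red hydrolysis product quenches plate fluorescence so inhibitors raise well fluorescence; 0% = enzyme with DMSO and 100% = DMSO without enzyme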
PLCb3 inh: blocks human PLC-beta3 enzyme activity; actives 0.18% (n = 370,000); Q01970; AID 720704; inhibition, % at 12.2 µM; Purified PLC-beta3, fluorogenic substrate, fluorescence; in the data active means inhibition above about 11%;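 further: 0% = median of compound wells on plate and 100% = full blocker control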
IMP-1 inh: inhibitors of Pseudomonas aeruginosa IMP-1 metallo-beta-lactamase; actives 0.45% (n = 290,000); inhibition, % at 5.6 µM; purified IMP-1, nitrocefin hydrolysis, epi-absorbance fluorescence;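 active means inhibition above the mean plus 3 SD of all compounds in the same screening run, cut at about 4.5% in these data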;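 further: 0% = IMP-1 with DMSO and 100% = DMSO wells lacking enzyme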
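Test system: recombinant IMP-1 enzyme, purified / Medium: HEPES buffer pH 7.1 with ZnSO4 and Brij 35 / Doses: single dose, 5.6 µM / Times: 25 °C, 15 min preincubation, 25 min reaction / Detection: Epi-absorbance via hydrolysed-nitrocefin quenching of white-plate fluorescence, 480/530 nm, EDTA stop / Evaluation: percent inhibition from optical density relative to buffer-blank wells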
PvdQ acylase: blocks Pseudomonas aeruginosa PvdQ acylase activity; actives 0.063% (n = 340,000); purified PvdQ acylase, fluorescence plate reader; inhibition, % at 10 µM; AID 488965; in the data active means inhibition above about 30%, passing the limit was not always enough;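 further: 0% = vehicle neutral wells and 100% = reference inhibitor wells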
The depositor's hits bear a star; i = inactive; · = not tested or not shown. Most compounds without a hit are left out; they make up all but 2% or so of the library.

SMILES	PLCg1 inh	VIM-2 inh	PLCb3 inh	IMP-1 inh	PvdQ acylase
C[C@H]1[C@H](N(C)C)CC[C@@]23CCCN2C(=O)CCC[C@@H]13	2	·	1	·	·
Cc1ccc(/C=C/C(=O)O)cc1S(=O)(=O)Nc1ccc(C(=O)O)cc1	5	-2	-5	-2	-9
Cc1ccc(-c2cc(C#N)c3n(c2=O)CCC3)cc1	-13	·	-15	·	·
COc1cccc(C(=O)Nc2cccc(-c3ccc4nncn4n3)c2)c1OC	0	-2	-8	-2	5
CCC(=O)NC(=S)Nc1ccc(S(=O)(=O)N2CCN(C)CC2)cc1	-1	3	4	-1	2
Cc1ccc(CCNC(=O)C2CCN(S(=O)(=O)c3cccc4nsnc34)CC2)cc1	1	-2	3	4.9*	-12
CCOC(=O)/C(=C/C=C1\Sc2cc(C)c(C)cc2N1CC)C(C)=O	-5	3	-2	4.8*	-5
O=C(NCCCn1ccnc1)C(=O)NCC1OCCN1S(=O)(=O)c1ccc(F)cc1 (centres undefined)	-2	-2	-2	10*	4
CS(=O)(=O)N(CC(=O)Nc1cc(Cl)ccc1Cl)c1ccccc1	-2	-1	1	4.6*	-8
Cc1ccc(S(=O)(=O)N2CCC(=O)N2)cc1	2	8.6*	2	0	-9
CC1CCN(CCCNC(=O)C2CCC(CNS(=O)(=O)c3cccc4nsnc34)CC2)CC1 (centres undefined)	5	-1	-5	-1	-17
Cc1cc(C)cc(N(CC(=O)NC2CCC(C)CC2)S(=O)(=O)c2cccs2)c1 (centres undefined)	-5	·	-2	·	·
Cc1cc(=O)oc2c(C)c(OC(C)C(=O)NCCCN3CCOCC3)ccc12 (centres undefined)	-1	-3	-14	-3	-14
CCc1cccc(NC(=O)CCS(=O)(=O)c2ccc(Br)cc2)c1	-1	-1	-3	9.8*	-11
COC(=O)C1CCN(C(=O)CSc2nc3nc(C)cc(C)n3n2)CC1	0	·	1	·	1
COc1ccccc1OCc1nc(C#N)c(NCCCn2ccnc2)o1	-2	-3	-5	-2	9
O=[N+]([O-])c1ccc(S(=O)(=O)c2ccccc2)nc1	3	-3	0	-2	-11
Fc1ccc(-c2n[nH]c(=S)n2-c2ccc3c(c2)OCCO3)cc1	-3	9.2*	-6	0	-7
COc1ccc(Nc2c3ccccc3nc3ccccc23)cc1	-79	9.2*	-99	-4	-12
O=C(O)c1cc(-c2ccccc2)nn1CC1CC(c2cccc([N+](=O)[O-])c2)=NO1 (centres undefined)	9.9*	·	6	·	·
COc1ccccc1Oc1ccc2c(c1)C(=O)N(c1ccc(Br)c3cccnc13)C2=O	1	-1	1	4.9*	-1
Nc1ccc(OCc2ccccc2)cc1[N+](=O)[O-]	1	·	2	·	37*
CC1CCc2c(c3ccccc3n2C(=O)CCl)C1 (centres undefined)	-6	5	-15	-1	-9
Cc1ccc(C(=O)N2CCN(S(=O)(=O)c3ccc(C)cc3)CC2)cc1	-2	-3	3	-2	0
COC(=O)[C@]12C[C@H](CC(=O)NCC3CCCCC3)C(=O)N(CCc3ccc(OC)c(OC)c3)C1=C[C@H](C(C)C)O[C@@H]2C1CC1	2	·	0	·	·
SMILES	PLCg1 inh	VIM-2 inh	PLCb3 inh	IMP-1 inh	PvdQ acylase
O=C(OCC#CCSc1nnc(-c2cccc3ccccc23)o1)C1CCC1	-11	·	-21	·	·
Cn1nc(-c2ccc(C(=O)N3CCN(Cc4ccccc4)CC3)cc2)c2ccccc2c1=O	5	11*	7	-3	-7
CCOC(=O)c1cnc(-n2nc(C)cc2C)nc1N(C)C	-1	2	-1	-6	-5
Cc1cc(NC(=O)C2C3C(=O)N(CC4CCCO4)C(C(=O)NCc4ccccc4)C34C=CC2(C)O4)no1 (centres undefined)	2	-3	3	5.0*	2
Cc1ccc(S(=O)(=O)N2CCN(CC(=O)NC3CCCc4ccccc43)CC2)c(C)c1 (centres undefined)	3	-3	1	-2	2
O=C(O)c1cc(Cl)c(Cl)cc1C(=O)Nc1cccc2cccnc12	3	9.1*	-5	-3	-11
COc1cccc(C(C#N)N2N=C(C)CC2(C)C)c1O (centres undefined)	12*	0	-3	-3	-1
O=CN1CCN(C(=O)C2CCN(c3ncnc4c3sc3cccc(F)c34)CC2)CC1	-45	·	-67	·	·
CCN1CCc2c(sc(NC(=O)c3ccc(S(=O)(=O)N4CCCC4)cc3)c2C(=O)NC)C1	-69	8.7*	-103	0	-3
CN1CCN(c2ccc([N+](=O)[O-])c(-n3nc(-c4ccccc4)c4ccccc4c3=O)c2)CC1	9.6*	2	9	-2	-6
CCN1CCN(c2nnc(-c3ccc(F)cc3)c3ccccc23)CC1	2	1	-3	-2	7
O=C(CCN1C(=O)C2C3C=CC(C4CC34)C2C1=O)Nc1ccc(Cl)cc1O (centres undefined)	2	-3	-5	13*	-12
Cc1cccc(-n2cnc(C(=O)O)c2)n1	2	9.7*	2	-1	-10
CC(=O)c1cc(-c2ccccc2)n(CC(=O)NCc2ccc(F)cc2)c1C	-5	·	0	·	·
CCOC(=O)c1cnc(-n2nc(C)cc2C)nc1NC1CCCC1	-34	8.4*	-14	-4	-3
CCOC(=O)COc1cc(OCC(=O)OCC)c2c3c(c(=O)oc2c1)CCCC3	-63	9.4*	-100	-2	-20
O=S(=O)(Nc1ccccc1N1CCCCC1)c1ccc(F)cc1	-1	0	-12	4.7*	-9
O=[N+]([O-])c1ccc2c(c1)Cc1cc(F)ccc1-2	1	·	-6	·	87*
C#CCOCCOCCOCCNc1nc(N2CCN(C(=O)[C@H]([C@@H](C)CC)n3cc([C@@H](N)CO)nn3)CC2)nc(N2CCN(C(=O)[C@H](Cc3cc4ccccc4[nH]3)n3cc([C@@H](N)C(C)CC)nn3)CC2)n1 (some centres undefined)	·	-4	·	7.0*	·
O=C(/C=C/c1ccccc1)OCC(=O)N1CCCC1	11*	·	-6	·	-10
Cc1ccc(S(=O)(=O)N2CCOCCOCCOCCOCCOCC2)cc1	1	-2	-4	-2	-12
CC(=O)NCCOc1nc(N(C)C)nc(N2CCOCC2)n1	4	-2	1	-2	-1
CCOC(=O)c1ccc(N2Cc3ccccc3C2=NC(=O)c2cccc([N+](=O)[O-])c2)cc1	-2	·	-13	·	45*
CC(C)OC(=O)c1cccc2c1C(=O)c1ccccc1-2	0	10*	-5	-1	-2
O=C(CN1CCc2onc(-c3cccc(-n4cc(CO)nn4)c3)c2C1=O)N1CCOCC1	-1	·	0	·	·
CNc1ccc(Br)cc(C(=O)/C=C/c2cccc(OC)c2OC)c1=O	-78	1	-98	6.5*	20
O=C(O)C1C2C=CC(C2)C1C(=O)Nc1ccccc1Br (centres undefined)	-3	0	-7	32*	-21
COc1ccc2c(=O)c(C(=O)O)c(-c3ccc4c(c3)OCO4)n(C)c2c1	-71	3	-81	-1	-3
CCN1CCCC1CNc1ncnc2c1[nH]c1ccc(Cl)cc12 (centres undefined)	-13	12*	-19	2	-7
COc1ccc(C)cc1NC(=O)CNC(c1ccccc1)c1ccc(C)cc1 (centres undefined)	2	1	-1	-1	-7
